Compounds with a hit are over-represented: about 1.6% of the library has one in this group of screens.
Rpn11 block = blocks the human proteasome subunit Rpn11 | O00487 | human 26S proteasome, Ub4-pepOG fluorescence polarization; 20S core pre-blocked with epoxomicin | inhibition, % at 20 µM | 360,000 tested, 0.59% active;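 active = inhibition at 20 µM, scaled to each plate's controls, above about 33%, limit read from the data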
SENP1 FRET inh = inhibitors of human SENP1 SUMO protease catalytic domain; recombinant SENP1 catalytic domain, CyPet-SUMO1-YPet FRET cleavage; 360,000 tested, 0.21% active; inhibition, % at 10 µM; Q9P0U3; AID 624204;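 active = inhibition at least 30% at 10 µM, raw YFP signal under a set limit, fluorescence ratio 0.5 to 1.5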
Target sequence (Q9P0U3 419-644 limits assumed): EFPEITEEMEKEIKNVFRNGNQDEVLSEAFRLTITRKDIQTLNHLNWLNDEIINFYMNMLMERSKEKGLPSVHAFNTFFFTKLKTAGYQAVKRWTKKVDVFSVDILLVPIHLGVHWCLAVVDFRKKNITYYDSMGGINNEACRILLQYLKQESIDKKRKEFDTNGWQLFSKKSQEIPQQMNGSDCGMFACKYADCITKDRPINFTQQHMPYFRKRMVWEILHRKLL
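Material: hSENP1 catalytic domain, recombinant; medium: Tris pH 8 with BME, BSA, NP40 and catalase; compound: single concentration of 10 µM compound, 0.5% DMSO final; technique: FRET read of cyan and yellow fluorescence; timing: 50 min enzyme reaction, room temperature, light-protected; reagent: SFCypet-SUMO1-SFYpet substrate at 25 nM; control set: no-enzyme low, enzyme-DMSO high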
TPT1 inh = blocks Candida albicans tRNA 2'-phosphotransferase; inhibition, % at 5 µM; 300,000 tested, 0.81% active; recombinant caTPT1, FP RNA substrate dephosphorylation;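 active = inhibition above the mean of all tested compounds plus 3 SD, set per screening campaign, cut at about 24% in these data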
CSN deneddyl inh = inhibitors of human CSN-mediated cullin deneddylation | Q92905 | Purified CSN, SCF-Nedd8-OG deneddylation, fluorescence polarization | inhibition, % at 12.5 µM | 360,000 tested, 0.38% active | AID 651999;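 active = pattern-corrected inhibition above about 35%, with an unprinted fluorescence ratio check between 0.5 and 1.5, limit read from the data, passing the limit was not always enough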
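test system = HEK293T-derived human Csn5 enzyme | amount = 0.24 nM Csn5 enzyme, final concentration | medium = Tris/NaCl/DTT buffer, pH 7.5 | schedule = 90 min reaction at room temperature | signal = FP | evaluation = inhibition of Csn5 cleavage, % | compound dosing = single dose of 12.5 µM compound with 0.25% DMSO | probe or stimulus = 10 nM SCFSkp2-Nedd8OG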
HNF4A DNA FP = change in binding of human HNF4 alpha to DNA | HNF4a-FITC DNA binding, fluorescence polarization, 1 h | 360,000 tested, 0.3% active | activity change, % at 10 µM | AID 1224865; in the data active = activity change above about 30%, passing the limit was not always enough
caTPT1 confirm = TPT1 (C. albicans) inhibition, confirmation | 2,400 tested, 74% active | shares compounds with TPT1 inh | recombinant caTPT1, fluorescence polarization, RNase T1 coupled | inhibition, % at 5 µM;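 active = inhibition above the primary screen limit, the mean inhibition of all tested compounds plus 3 SD, cut at about 25% in these data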
RNase T1 inh = counter-screen for TPT1 inhibitors: inhibitors of Aspergillus oryzae RNase T1. AID 2153. shares compounds with TPT1 inh. inhibition, % at 5 µM. RNase T1 cleavage, fluorescence polarization, 1536-well. 2,400 tested, 83% active;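 active = inhibition above the solvent-only control well mean plus 3 SD, limit set per screening run, cut at about 23% in these data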;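 note: inhibitors block cleavage so intact labeled substrate keeps polarization high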
Target sequence (P00651 whole entry, looked up): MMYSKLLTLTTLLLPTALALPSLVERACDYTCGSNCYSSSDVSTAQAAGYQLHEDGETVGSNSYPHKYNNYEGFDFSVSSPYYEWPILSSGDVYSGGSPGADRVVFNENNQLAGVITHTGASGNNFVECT
Large screens that a line does not name were inactive (follow-up assays come after a bar, where shown).

CCn1c(C)cc(/C=C2/SC(=S)NC2=O)c1C	TPT1 inh 98 | caTPT1 confirm 105 | RNase T1 inh 119
CNc1nc(-c2c[nH]c3ccccc23)cs1	none
NS(=O)(=O)c1ccc(-c2ccc(C=O)o2)cc1	none
CC(=O)NNc1ncnc2ccccc12	none
CN1CCc2c(sc(/N=C/c3cc(Cl)ccc3O)c2C#N)C1	TPT1 inh 27.1 | caTPT1 confirm 27.5 | RNase T1 inh 38.1
COc1cc(/C=C2\SC(=Nc3cccnc3)NC2=O)cc(OC)c1OC	TPT1 inh 52.1 | caTPT1 confirm 72.8 | RNase T1 inh 84.4
O=C(C1=NN(c2ccccc2)C2C(=O)N(c3ccccc3Cl)C(=O)C12)c1ccccc1 (centres undefined)	TPT1 inh 31 | caTPT1 confirm 32 | RNase T1 inh 46
Cc1ccc2c(-c3csc(N)n3)c[nH]c2c1	TPT1 inh 26 (no result: Rpn11 block, SENP1 FRET inh, CSN deneddyl inh, HNF4A DNA FP) | caTPT1 confirm inactive | RNase T1 inh 27
Cc1ccc(S(=O)(=O)N2c3ccccc3OC(C(=O)OC(C)(C)C)(C(=O)OC(C)(C)C)C2CC(=O)c2ccccc2)cc1 (centres undefined)	none (no result: Rpn11 block, TPT1 inh)
CO/N=C/C(C#N)=C/c1cc(C(=O)c2ccccc2)cn1C	none
CCOc1ccc2ccccc2c1C1NC(=O)NC(C)=C1C(=O)OCCOC (centres undefined)	none
COc1cc(/C=C(\C#N)c2nc3ccccc3o2)ccc1O	TPT1 inh 164 (not shown: Rpn11 block) | caTPT1 confirm 170 | RNase T1 inh 156
O=C(NCC(c1ccco1)N1CCCCC1)c1ccc(S(=O)(=O)Nc2ccccc2)cc1 (centres undefined)	none
O=S(=O)(NC1CC1)c1ccc(S(=O)(=O)N2CCc3ccccc32)cc1	none
CCC(C)Nc1nc(-c2c[nH]c3ccccc23)cs1 (centres undefined)	TPT1 inh 25 | caTPT1 confirm inactive | RNase T1 inh 33
CC/C(=N\Nc1ccc([N+](=O)[O-])cc1)c1ccccc1	TPT1 inh 39.3 (not shown: Rpn11 block) | caTPT1 confirm 47.4 | RNase T1 inh 59.9
C/C(=N\NC(=O)c1ccc(Cl)cc1)c1ccc2[nH]ccc2c1	none
O=c1cc(-c2ccccc2)nc2cc(-c3ccco3)[nH]n12	none
CNc1nc(N)c([N+](=O)[O-])c(Nc2cccc(Cl)c2)n1	none
COC(=O)c1ccc(-c2sc3nc(N4CCOCC4)c4c(c3c2N)CCCC4)o1	TPT1 inh 57.7 (no result: Rpn11 block, SENP1 FRET inh, CSN deneddyl inh, HNF4A DNA FP) | caTPT1 confirm 56.9 | RNase T1 inh 68.0
COc1ccc(C2=C/C(=C\c3cccc(OC(C)=O)c3)C(=O)O2)cc1	TPT1 inh 36 | caTPT1 confirm 55 | RNase T1 inh 68
CCc1ccc(/C(C)=N\Nc2ccc([N+](=O)[O-])cc2)cc1	TPT1 inh 81.0 | caTPT1 confirm 56.3 | RNase T1 inh 70.9
CN=C1S/C(=C\c2ccc(N3CCCC3)c(F)c2)C(=O)N1C	TPT1 inh 30 | caTPT1 confirm 52 | RNase T1 inh 66
COc1ccc(C(=O)/C=C/c2ccc(N(C)C)cc2)c(OC)c1	TPT1 inh 101 (not shown: Rpn11 block) | caTPT1 confirm 103 | RNase T1 inh 102
Fc1ccc(Cc2nnc(-c3cccs3)o2)cc1	none
O=C1C=C(c2cccc(Cl)c2)C[C@@H](c2ccc3c(c2)OCO3)C1	none (no result: TPT1 inh)
COc1ccc(OC)c(C(C)NC(=O)Nc2cccc(C(C)=O)c2)c1 (centres undefined)	none
CCC(C)C(NC(=O)c1ccccc1NC(=O)c1ccc(OC)cc1)C(=O)NCCCn1ccnc1 (centres undefined)	none
COC(=O)c1ccc2nc(-c3ccc(Cl)cc3)c(Cc3ccc(OC)cc3C)n2c1	none (no result: Rpn11 block, TPT1 inh)
Cc1cc(N2C(=O)C(O)=C(C(=O)c3cc4ccccc4o3)C2c2cccc(Br)c2)no1 (centres undefined)	TPT1 inh 30.6 | caTPT1 confirm inactive | RNase T1 inh 25.3
Cc1ccc(CNC(=O)c2ccccc2N)cc1	none
Oc1[nH]c2ccccc2c1N=Nc1ccccc1F	TPT1 inh 138 (not shown: Rpn11 block) | caTPT1 confirm 129 | RNase T1 inh 130
Cc1ccc(S(=O)(=O)CCNC(=O)Cc2ccccc2)cc1	none
